Test results from ChEMBL document CHEMBL1132764, “Solution-phase combinatorial synthesis and evaluation of piperazine-2,5-dione derivatives” (2000).
Converted amounts (≈) assume the structure as drawn.

tested on: Artemia salina; assay: (§1) Compound was tested for brine shrimp (Artemia salina) toxicity measured as the lowest value at which severe inhibition of nauplii movement was observed; type: functional; details: not given
In short: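 Artemia salina eggs held 24 h in artificial seawater; about 20 nauplii per well in 980 µL brine. Compound added as 1-100 µg in 20 µL DMSO, top concentration 100 µg/mL, each concentration in quadruplicate. Incubated 24 h at 26 °C. Larvae scored against DMSO controls (control deaths <10%). Assay conditions validated with caffeine.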

SMILES	lowest concentration causing severe inhibition of nauplii movement [µg/mL]
COc1ccc(/C=c2\[nH]c(=O)/c(=C/c3ccc(OC)cc3)[nH]c2=O)cc1	>100
COc1ccc(/C=c2\[nH]c(=O)/c(=C/c3cccs3)[nH]c2=O)cc1OC	>100
O=c1[nH]/c(=C\c2cccs2)c(=O)[nH]/c1=C\c1ccccn1	100
CC(C)/C=c1\[nH]c(=O)/c(=C/C(C)C)[nH]c1=O	>100
COc1cc(OC)c(/C=c2\[nH]c(=O)/c(=C/c3cccs3)[nH]c2=O)c(OC)c1	>100
COc1cc(/C=c2\[nH]c(=O)/c(=C/c3cc(OC)c(OC)c(OC)c3)[nH]c2=O)cc(OC)c1OC	>100
COc1ccc(/C=c2\[nH]c(=O)/c(=C/c3ccc([N+](=O)[O-])cc3)[nH]c2=O)cc1	>100
COc1cc(/C=c2\[nH]c(=O)/c(=C/c3ccccn3)[nH]c2=O)cc(OC)c1OC	100
O=c1[nH]/c(=C\c2ccccc2[N+](=O)[O-])c(=O)[nH]/c1=C\c1ccc([N+](=O)[O-])cc1	>100
C/C=c1\[nH]c(=O)/c(=C/CCCCC)[nH]c1=O	>100
C/C=c1\[nH]c(=O)c(=CC=Cc2ccccc2)[nH]c1=O	>100
O=c1[nH]/c(=C\c2cccs2)c(=O)[nH]/c1=C\c1cccs1	>100
COc1cc(OC)c(/C=c2\[nH]c(=O)/c(=C/c3c[nH]c4ccccc34)[nH]c2=O)c(OC)c1	>100
C/C=c1\[nH]c(=O)/c(=C/C=C/C)[nH]c1=O	>100
COc1ccc(/C=c2\[nH]c(=O)/c(=C/c3cc(OC)c(OC)c(OC)c3)[nH]c2=O)cc1OC	100
COc1cc(/C=c2\[nH]c(=O)/c(=C/c3cc(OC)c(OC)c(OC)c3)[nH]c2=O)cc(OC)c1	100
COc1cc(/C=c2\[nH]c(=O)/c(=C/c3c[nH]c4ccccc34)[nH]c2=O)cc(OC)c1	>100
O=c1[nH]/c(=C\c2ccc(Cl)cc2)c(=O)[nH]/c1=C\c1ccc(Cl)cc1	>100
C/C=C/C=c1\[nH]c(=O)/c(=C/C(C)C)[nH]c1=O	>100
COc1ccc(/C=c2\[nH]c(=O)/c(=C/c3ccc(Cl)cc3)[nH]c2=O)cc1	>100

SMILES	lowest concentration causing severe inhibition of nauplii movement [µg/mL]
O=c1[nH]/c(=C\c2c[nH]c3ccccc23)c(=O)[nH]/c1=C\c1c[nH]c2ccccc12	>100
O=c1[nH]/c(=C\c2ccc([N+](=O)[O-])cc2)c(=O)[nH]/c1=C\c1ccc(Cl)cc1	>100
CC/C=c1\[nH]c(=O)c(=CC=Cc2ccccc2)[nH]c1=O	>100
COc1ccc(/C=c2\[nH]c(=O)/c(=C/c3ccc(OC)c(OC)c3)[nH]c2=O)cc1OC	>100
C/C=C/C=c1\[nH]c(=O)/c(=C/CC)[nH]c1=O	>100
O=c1[nH]/c(=C\c2ccc([N+](=O)[O-])cc2)c(=O)[nH]/c1=C\c1ccccc1	>100
COc1cc(OC)c(/C=c2\[nH]c(=O)/c(=C/c3cc(OC)c(OC)c(OC)c3)[nH]c2=O)c(OC)c1	>100
O=c1[nH]/c(=C\c2ccccc2[N+](=O)[O-])c(=O)[nH]/c1=C\c1ccccc1	>100
COc1cc(/C=c2\[nH]c(=O)/c(=C/c3ccc(OC)c(OC)c3)[nH]c2=O)cc(OC)c1	>100
C/C=C/C=c1\[nH]c(=O)/c(=C/CCCCC)[nH]c1=O	100
C/C=C/C=c1\[nH]c(=O)/c(=C/C=C/C)[nH]c1=O	>100
C/C=c1\[nH]c(=O)/c(=C/CC)[nH]c1=O	>100
COc1cc(/C=c2\[nH]c(=O)/c(=C/c3c(OC)cc(OC)cc3OC)[nH]c2=O)cc(OC)c1	100
CCCCC/C=c1\[nH]c(=O)/c(=C/C(C)C)[nH]c1=O	>100
CC/C=c1\[nH]c(=O)/c(=C/CC)[nH]c1=O	>100
O=c1[nH]/c(=C\c2c[nH]c3ccccc23)c(=O)[nH]/c1=C\c1cccs1	>100
COc1ccc(/C=c2\[nH]c(=O)/c(=C/c3ccccc3[N+](=O)[O-])[nH]c2=O)cc1	>100
CC/C=c1\[nH]c(=O)/c(=C/C(C)C)[nH]c1=O	>100
C/C=c1\[nH]c(=O)/c(=C/C)[nH]c1=O	100
O=c1[nH]/c(=C\c2ccccc2[N+](=O)[O-])c(=O)[nH]/c1=C\c1ccc(Cl)cc1	>100

SMILES	lowest concentration causing severe inhibition of nauplii movement [µg/mL]
O=c1[nH]/c(=C\c2ccc(O)cc2)c(=O)[nH]/c1=C\c1ccccc1	>100
CC/C=c1\[nH]c(=O)/c(=C/CCCCC)[nH]c1=O	100
O=c1[nH]/c(=C\c2ccc([N+](=O)[O-])cc2)c(=O)[nH]/c1=C\c1ccc([N+](=O)[O-])cc1	>100
COc1cc(OC)c(/C=c2\[nH]c(=O)/c(=C/c3c(OC)cc(OC)cc3OC)[nH]c2=O)c(OC)c1	100
O=c1[nH]/c(=C\c2ccccc2)c(=O)[nH]/c1=C\c1ccccc1	>100
O=c1[nH]/c(=C\c2ccccn2)c(=O)[nH]/c1=C\c1ccccn1	100
O=c1[nH]/c(=C\c2ccccc2[N+](=O)[O-])c(=O)[nH]/c1=C\c1ccccc1[N+](=O)[O-]	>100
COc1cc(/C=c2\[nH]c(=O)/c(=C/c3cccs3)[nH]c2=O)cc(OC)c1OC	>100
O=c1[nH]/c(=C\c2c[nH]c3ccccc23)c(=O)[nH]/c1=C\c1ccccn1	>100
COc1cc(OC)c(/C=c2\[nH]c(=O)/c(=C/c3ccccn3)[nH]c2=O)c(OC)c1	>100
O=c1[nH]/c(=C\c2ccc(Cl)cc2)c(=O)[nH]/c1=C\c1ccccc1	>100
COc1cc(OC)c(/C=c2\[nH]c(=O)/c(=C/c3ccc(OC)c(OC)c3)[nH]c2=O)c(OC)c1	>100
CC(C)/C=c1\[nH]c(=O)c(=CC=Cc2ccccc2)[nH]c1=O	>100
CCCCC/C=c1\[nH]c(=O)/c(=C/CCCCC)[nH]c1=O	100
COc1cc(/C=c2\[nH]c(=O)/c(=C/c3cc(OC)cc(OC)c3)[nH]c2=O)cc(OC)c1	>100
COc1ccc(/C=c2\[nH]c(=O)/c(=C/c3c[nH]c4ccccc34)[nH]c2=O)cc1OC	>100
COc1cc(/C=c2\[nH]c(=O)/c(=C/c3c[nH]c4ccccc34)[nH]c2=O)cc(OC)c1OC	100
COc1ccc(/C=c2\[nH]c(=O)/c(=C/c3ccccc3)[nH]c2=O)cc1	>100

tested on: Artemia salina; assay: as §1; type: functional; details: read-out: LD50 (the source's name)
In short: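 Artemia salina eggs held 24 h in artificial seawater; about 20 nauplii per well in 980 µL brine. Compound added at 1-100 µg in 20 µL DMSO, top level 100 µg/mL (solubility limit), each concentration in quadruplicate. Incubated 24 h at 26 °C. Nauplii movement inhibition and survival scored against DMSO controls, with control deaths <10%.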

SMILES	LC50 [µg/mL]
COc1ccc(/C=c2\[nH]c(=O)/c(=C/c3ccccn3)[nH]c2=O)cc1OC	60 (≈ 171 µM)
COc1cc(/C=c2\[nH]c(=O)/c(=C/c3ccccn3)[nH]c2=O)cc(OC)c1	36 (≈ 102 µM)
COc1cc(/C=c2\[nH]c(=O)/c(=C/c3cccs3)[nH]c2=O)cc(OC)c1	18 (≈ 50.5 µM)
